Values after ≈ are worked out from the molar mass of the structure shown. Active and inactive are the calls of the source. The calls are words filed in the database; no cut-off is given here.
system: Radical scavenging activity; test: Antioxidant activity assessed as DPPH free radical scavenging activity at 100 ug/ml after 30 mins by spectrophotometric analysis relative to control; format: functional
Outline: (§1)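 Compounds in methanol at […] were mixed with 0.004% (w/v) methanolic DPPH. After 30 min at room temperature, absorbance was read at 517 nm against a blank. Percent inhibition was calculated from control (all reagents minus compound) and sample absorbances. Run in triplicate.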

SMILES	inhibition
O=S(=O)(CC1=NCCS1)c1c(-c2ccccc2)noc1-c1ccccc1	inactive
Cc1ccc(C2CNN=C2S(=O)(=O)CC2=NCCO2)cc1 (stereo not given)	49.8%
COc1ccc(C2=NN(c3ccccc3)C(c3ccc(C)cc3)C2S(=O)(=O)CC2=NCCO2)cc1 (stereo not given)	73.8%
O=S(=O)(CC1=NCCS1)c1n[nH]cc1-c1ccc(Cl)cc1	inactive
O=S(=O)(CC1=NCCO1)c1c(-c2ccccc2)noc1-c1ccccc1	72%
O=S(=O)(CC1=NCCS1)c1c(-c2ccc(Cl)cc2)nn(-c2ccccc2)c1-c1ccc(Cl)cc1	inactive
Cc1ccc(-c2c[nH]nc2S(=O)(=O)CC2=NCCS2)cc1	inactive
O=S(=O)(CC1=NCCS1)c1c(-c2ccc(Cl)cc2)noc1-c1ccc(Cl)cc1	inactive

system: not listed separately; test: Antioxidant activity assessed as hydrogen peroxide scavenging activity at 75 ug/ml relative to control; format: functional

SMILES	Activity
O=S(=O)(CC1=NCCS1)c1c(-c2ccccc2)noc1-c1ccccc1	inactive
Cc1ccc(C2CNN=C2S(=O)(=O)CC2=NCCO2)cc1 (stereo not given)	42.1%
COc1ccc(C2=NN(c3ccccc3)C(c3ccc(C)cc3)C2S(=O)(=O)CC2=NCCO2)cc1 (stereo not given)	64.3%
O=S(=O)(CC1=NCCS1)c1n[nH]cc1-c1ccc(Cl)cc1	inactive
O=S(=O)(CC1=NCCO1)c1c(-c2ccccc2)noc1-c1ccccc1	58.1%
O=S(=O)(CC1=NCCS1)c1c(-c2ccc(Cl)cc2)nn(-c2ccccc2)c1-c1ccc(Cl)cc1	inactive
Cc1ccc(-c2c[nH]nc2S(=O)(=O)CC2=NCCS2)cc1	inactive
O=S(=O)(CC1=NCCS1)c1c(-c2ccc(Cl)cc2)noc1-c1ccc(Cl)cc1	inactive

system: not listed separately; test: Antioxidant activity assessed as nitric oxide scavenging activity at 50 ug/ml after 150 mins by Griess method relative to control; format: functional
Outline: (§2)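 NO was generated from sodium nitroprusside (10 mM) in phosphate buffer saline (0.2 M, pH 7.4). Compounds were added at […] and incubated 150 min at 25 °C. Percent scavenging was calculated from control (all reagents minus compound) and sample absorbances. Run in triplicate.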

SMILES	Activity
O=S(=O)(CC1=NCCS1)c1c(-c2ccccc2)noc1-c1ccccc1	inactive
Cc1ccc(C2CNN=C2S(=O)(=O)CC2=NCCO2)cc1 (stereo not given)	45.9%
COc1ccc(C2=NN(c3ccccc3)C(c3ccc(C)cc3)C2S(=O)(=O)CC2=NCCO2)cc1 (stereo not given)	59.1%
O=S(=O)(CC1=NCCS1)c1n[nH]cc1-c1ccc(Cl)cc1	inactive
O=S(=O)(CC1=NCCO1)c1c(-c2ccccc2)noc1-c1ccccc1	56.7%
O=S(=O)(CC1=NCCS1)c1c(-c2ccc(Cl)cc2)nn(-c2ccccc2)c1-c1ccc(Cl)cc1	inactive
Cc1ccc(-c2c[nH]nc2S(=O)(=O)CC2=NCCS2)cc1	inactive
O=S(=O)(CC1=NCCS1)c1c(-c2ccc(Cl)cc2)noc1-c1ccc(Cl)cc1	inactive

system: not listed separately; test: Antioxidant activity assessed as nitric oxide scavenging activity at 100 ug/ml after 150 mins by Griess method relative to control; format: functional; outline: as §2

SMILES	Activity
O=S(=O)(CC1=NCCS1)c1c(-c2ccccc2)noc1-c1ccccc1	inactive
Cc1ccc(C2CNN=C2S(=O)(=O)CC2=NCCO2)cc1 (stereo not given)	51.4%
COc1ccc(C2=NN(c3ccccc3)C(c3ccc(C)cc3)C2S(=O)(=O)CC2=NCCO2)cc1 (stereo not given)	70.5%
O=S(=O)(CC1=NCCS1)c1n[nH]cc1-c1ccc(Cl)cc1	inactive
O=S(=O)(CC1=NCCO1)c1c(-c2ccccc2)noc1-c1ccccc1	62.1%
O=S(=O)(CC1=NCCS1)c1c(-c2ccc(Cl)cc2)nn(-c2ccccc2)c1-c1ccc(Cl)cc1	inactive
Cc1ccc(-c2c[nH]nc2S(=O)(=O)CC2=NCCS2)cc1	inactive
O=S(=O)(CC1=NCCS1)c1c(-c2ccc(Cl)cc2)noc1-c1ccc(Cl)cc1	inactive

system: not listed separately; test: Antioxidant activity assessed as nitric oxide scavenging activity at 75 ug/ml after 150 mins by Griess method relative to control; format: functional; outline: as §2

SMILES	Activity
O=S(=O)(CC1=NCCS1)c1c(-c2ccccc2)noc1-c1ccccc1	inactive
Cc1ccc(C2CNN=C2S(=O)(=O)CC2=NCCO2)cc1 (stereo not given)	49.7%
COc1ccc(C2=NN(c3ccccc3)C(c3ccc(C)cc3)C2S(=O)(=O)CC2=NCCO2)cc1 (stereo not given)	64.9%
O=S(=O)(CC1=NCCS1)c1n[nH]cc1-c1ccc(Cl)cc1	inactive
O=S(=O)(CC1=NCCO1)c1c(-c2ccccc2)noc1-c1ccccc1	57.3%
O=S(=O)(CC1=NCCS1)c1c(-c2ccc(Cl)cc2)nn(-c2ccccc2)c1-c1ccc(Cl)cc1	inactive
Cc1ccc(-c2c[nH]nc2S(=O)(=O)CC2=NCCS2)cc1	inactive
O=S(=O)(CC1=NCCS1)c1c(-c2ccc(Cl)cc2)noc1-c1ccc(Cl)cc1	inactive

system: not listed separately; test: Antioxidant activity assessed as hydrogen peroxide scavenging activity at 100 ug/ml relative to control; format: functional

SMILES	Activity
O=S(=O)(CC1=NCCS1)c1c(-c2ccccc2)noc1-c1ccccc1	inactive
Cc1ccc(C2CNN=C2S(=O)(=O)CC2=NCCO2)cc1 (stereo not given)	46.8%
COc1ccc(C2=NN(c3ccccc3)C(c3ccc(C)cc3)C2S(=O)(=O)CC2=NCCO2)cc1 (stereo not given)	67.7%
O=S(=O)(CC1=NCCS1)c1n[nH]cc1-c1ccc(Cl)cc1	inactive
O=S(=O)(CC1=NCCO1)c1c(-c2ccccc2)noc1-c1ccccc1	60.1%
O=S(=O)(CC1=NCCS1)c1c(-c2ccc(Cl)cc2)nn(-c2ccccc2)c1-c1ccc(Cl)cc1	inactive
Cc1ccc(-c2c[nH]nc2S(=O)(=O)CC2=NCCS2)cc1	inactive
O=S(=O)(CC1=NCCS1)c1c(-c2ccc(Cl)cc2)noc1-c1ccc(Cl)cc1	inactive

system: Radical scavenging activity; test: Antioxidant activity assessed as DPPH free radical scavenging activity at 50 ug/ml after 30 mins by spectrophotometric analysis relative to control; format: functional; outline: as §1

SMILES	inhibition
O=S(=O)(CC1=NCCS1)c1c(-c2ccccc2)noc1-c1ccccc1	inactive
Cc1ccc(C2CNN=C2S(=O)(=O)CC2=NCCO2)cc1 (stereo not given)	38.7%
COc1ccc(C2=NN(c3ccccc3)C(c3ccc(C)cc3)C2S(=O)(=O)CC2=NCCO2)cc1 (stereo not given)	64.4%
O=S(=O)(CC1=NCCS1)c1n[nH]cc1-c1ccc(Cl)cc1	inactive
O=S(=O)(CC1=NCCO1)c1c(-c2ccccc2)noc1-c1ccccc1	61.6%
O=S(=O)(CC1=NCCS1)c1c(-c2ccc(Cl)cc2)nn(-c2ccccc2)c1-c1ccc(Cl)cc1	inactive
Cc1ccc(-c2c[nH]nc2S(=O)(=O)CC2=NCCS2)cc1	inactive
O=S(=O)(CC1=NCCS1)c1c(-c2ccc(Cl)cc2)noc1-c1ccc(Cl)cc1	inactive

system: Radical scavenging activity; test: Antioxidant activity assessed as DPPH free radical scavenging activity at 75 ug/ml after 30 mins by spectrophotometric analysis relative to control; format: functional; outline: as §1

SMILES	inhibition
O=S(=O)(CC1=NCCS1)c1c(-c2ccccc2)noc1-c1ccccc1	inactive
Cc1ccc(C2CNN=C2S(=O)(=O)CC2=NCCO2)cc1 (stereo not given)	43.6%
COc1ccc(C2=NN(c3ccccc3)C(c3ccc(C)cc3)C2S(=O)(=O)CC2=NCCO2)cc1 (stereo not given)	70.2%
O=S(=O)(CC1=NCCS1)c1n[nH]cc1-c1ccc(Cl)cc1	inactive
O=S(=O)(CC1=NCCO1)c1c(-c2ccccc2)noc1-c1ccccc1	65.8%
O=S(=O)(CC1=NCCS1)c1c(-c2ccc(Cl)cc2)nn(-c2ccccc2)c1-c1ccc(Cl)cc1	inactive
Cc1ccc(-c2c[nH]nc2S(=O)(=O)CC2=NCCS2)cc1	inactive
O=S(=O)(CC1=NCCS1)c1c(-c2ccc(Cl)cc2)noc1-c1ccc(Cl)cc1	inactive

system: Radical scavenging activity; test: Antioxidant activity assessed as DPPH free radical scavenging activity after 30 mins by spectrophotometric analysis; format: functional; outline: as §1

IC50	SMILES
Not Active	O=S(=O)(CC1=NCCS1)c1c(-c2ccccc2)noc1-c1ccccc1
100.44 µg/mL (≈ 327 µM)	Cc1ccc(C2CNN=C2S(=O)(=O)CC2=NCCO2)cc1 (stereo not given)
67.74 µg/mL (≈ 138 µM)	COc1ccc(C2=NN(c3ccccc3)C(c3ccc(C)cc3)C2S(=O)(=O)CC2=NCCO2)cc1 (stereo not given)
Not Active	O=S(=O)(CC1=NCCS1)c1n[nH]cc1-c1ccc(Cl)cc1
69.47 µg/mL (≈ 189 µM)	O=S(=O)(CC1=NCCO1)c1c(-c2ccccc2)noc1-c1ccccc1
Not Active	O=S(=O)(CC1=NCCS1)c1c(-c2ccc(Cl)cc2)nn(-c2ccccc2)c1-c1ccc(Cl)cc1
Not Active	Cc1ccc(-c2c[nH]nc2S(=O)(=O)CC2=NCCS2)cc1
Not Active	O=S(=O)(CC1=NCCS1)c1c(-c2ccc(Cl)cc2)noc1-c1ccc(Cl)cc1

system: not listed separately; test: Antioxidant activity assessed as hydrogen peroxide scavenging activity at 50 ug/ml relative to control; format: functional

SMILES	Activity
O=S(=O)(CC1=NCCS1)c1c(-c2ccccc2)noc1-c1ccccc1	inactive
Cc1ccc(C2CNN=C2S(=O)(=O)CC2=NCCO2)cc1 (stereo not given)	41.3%
COc1ccc(C2=NN(c3ccccc3)C(c3ccc(C)cc3)C2S(=O)(=O)CC2=NCCO2)cc1 (stereo not given)	62.5%
O=S(=O)(CC1=NCCS1)c1n[nH]cc1-c1ccc(Cl)cc1	inactive
O=S(=O)(CC1=NCCO1)c1c(-c2ccccc2)noc1-c1ccccc1	57.2%
O=S(=O)(CC1=NCCS1)c1c(-c2ccc(Cl)cc2)nn(-c2ccccc2)c1-c1ccc(Cl)cc1	inactive
Cc1ccc(-c2c[nH]nc2S(=O)(=O)CC2=NCCS2)cc1	inactive
O=S(=O)(CC1=NCCS1)c1c(-c2ccc(Cl)cc2)noc1-c1ccc(Cl)cc1	inactive
